Measurements: PMC4372064 (ACS Chemical Neuroscience, 2014)
“Also recorded” adds a separate entry of the source. Read-outs that look alike come from different tables or passages of the source.

Experiments:
[1] = tested on: rats (tibial-nerve injury model); test: Tibial-nerve injury; format: in vivo, rat
rat (MES seizure model) = conditions: po, (95% CI), cited from earlier work
mice (MES seizure model) = conditions: ip, (95% CI), cited from earlier work
[2] = tested on: voltage-gated sodium channels in rat embryonic cortical neurons; format: cell-based; conditions: 10 μM
scMet seizure model = conditions: cited from earlier work
[3] = tested on: voltage-gated sodium channels in rat embryonic cortical neurons; test: Whole-cell patch clamp, steady-state activation, rat embryonic cortical neurons; format: cell-based; conditions: 10 μM
[4] = molecular target: T1, sodium channels in CAD cells (Mus musculus, UniProt Q62205); test: Whole-cell patch clamp, steady-state fast inactivation, CAD cells; format: cell-based
Method in brief: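 CAD cells were recorded by whole-cell clamp at room temperature, with 3 s between pulses. Steady-state fast inactivation was induced by a previously described protocol. Test compound was applied at 10 μM (10–200 μM for one compound) versus 0.1% DMSO control. Each recording was fitted to a Boltzmann function to give V1/2 and slope k, which were averaged (mean ±SEM). Cells numbered 3–7 per condition, compared by Student's t test or one-way ANOVA.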

[5] = tested on: Na+ currents in CAD cells; test: Whole-cell patch clamp, frequency; format: cell-based, mouse; conditions: 100 μM
Method in brief: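 Whole-cell voltage clamp was done at room temperature on CAD cells (Ham's F12/DMEM, 10% FBS, 1% pen/strep, 37 °C, 5% CO2, passaged 1:5 every 3–5 days). Criteria were access resistance <3 MΩ and −P/4 leak subtraction. Cells were held at −80 mV and given 20 ms pulses to −10 mV at 10 Hz. Peak currents were compared with the first pulse against 0.1% DMSO control, with test compound at 10 or 100 μM.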

[6] = tested on: voltage-gated sodium channels in rat embryonic cortical neurons; test: Whole-cell patch clamp, inactivation protocol, rat embryonic cortical neurons; format: cell-based; conditions: 10 μM
[7] = tested on: mice (6 Hz psychomotor seizure model); conditions: ip, 32 mA, [time of peak effect, h], (95% CI); cited from earlier work
[8] = tested on: rat (behavioral toxicity); conditions: po, h]; cited from earlier work
[9] = molecular target: T1, sodium channels in CAD cells; conditions: cited from earlier work
[10] = tested on: mice (formalin pain model); conditions: 8 mg/kg; cited from earlier work
[11] = tested on: Na+ currents in CAD cells; conditions: 100 μM; cited from earlier work

T1 sequence (Q62205 whole entry): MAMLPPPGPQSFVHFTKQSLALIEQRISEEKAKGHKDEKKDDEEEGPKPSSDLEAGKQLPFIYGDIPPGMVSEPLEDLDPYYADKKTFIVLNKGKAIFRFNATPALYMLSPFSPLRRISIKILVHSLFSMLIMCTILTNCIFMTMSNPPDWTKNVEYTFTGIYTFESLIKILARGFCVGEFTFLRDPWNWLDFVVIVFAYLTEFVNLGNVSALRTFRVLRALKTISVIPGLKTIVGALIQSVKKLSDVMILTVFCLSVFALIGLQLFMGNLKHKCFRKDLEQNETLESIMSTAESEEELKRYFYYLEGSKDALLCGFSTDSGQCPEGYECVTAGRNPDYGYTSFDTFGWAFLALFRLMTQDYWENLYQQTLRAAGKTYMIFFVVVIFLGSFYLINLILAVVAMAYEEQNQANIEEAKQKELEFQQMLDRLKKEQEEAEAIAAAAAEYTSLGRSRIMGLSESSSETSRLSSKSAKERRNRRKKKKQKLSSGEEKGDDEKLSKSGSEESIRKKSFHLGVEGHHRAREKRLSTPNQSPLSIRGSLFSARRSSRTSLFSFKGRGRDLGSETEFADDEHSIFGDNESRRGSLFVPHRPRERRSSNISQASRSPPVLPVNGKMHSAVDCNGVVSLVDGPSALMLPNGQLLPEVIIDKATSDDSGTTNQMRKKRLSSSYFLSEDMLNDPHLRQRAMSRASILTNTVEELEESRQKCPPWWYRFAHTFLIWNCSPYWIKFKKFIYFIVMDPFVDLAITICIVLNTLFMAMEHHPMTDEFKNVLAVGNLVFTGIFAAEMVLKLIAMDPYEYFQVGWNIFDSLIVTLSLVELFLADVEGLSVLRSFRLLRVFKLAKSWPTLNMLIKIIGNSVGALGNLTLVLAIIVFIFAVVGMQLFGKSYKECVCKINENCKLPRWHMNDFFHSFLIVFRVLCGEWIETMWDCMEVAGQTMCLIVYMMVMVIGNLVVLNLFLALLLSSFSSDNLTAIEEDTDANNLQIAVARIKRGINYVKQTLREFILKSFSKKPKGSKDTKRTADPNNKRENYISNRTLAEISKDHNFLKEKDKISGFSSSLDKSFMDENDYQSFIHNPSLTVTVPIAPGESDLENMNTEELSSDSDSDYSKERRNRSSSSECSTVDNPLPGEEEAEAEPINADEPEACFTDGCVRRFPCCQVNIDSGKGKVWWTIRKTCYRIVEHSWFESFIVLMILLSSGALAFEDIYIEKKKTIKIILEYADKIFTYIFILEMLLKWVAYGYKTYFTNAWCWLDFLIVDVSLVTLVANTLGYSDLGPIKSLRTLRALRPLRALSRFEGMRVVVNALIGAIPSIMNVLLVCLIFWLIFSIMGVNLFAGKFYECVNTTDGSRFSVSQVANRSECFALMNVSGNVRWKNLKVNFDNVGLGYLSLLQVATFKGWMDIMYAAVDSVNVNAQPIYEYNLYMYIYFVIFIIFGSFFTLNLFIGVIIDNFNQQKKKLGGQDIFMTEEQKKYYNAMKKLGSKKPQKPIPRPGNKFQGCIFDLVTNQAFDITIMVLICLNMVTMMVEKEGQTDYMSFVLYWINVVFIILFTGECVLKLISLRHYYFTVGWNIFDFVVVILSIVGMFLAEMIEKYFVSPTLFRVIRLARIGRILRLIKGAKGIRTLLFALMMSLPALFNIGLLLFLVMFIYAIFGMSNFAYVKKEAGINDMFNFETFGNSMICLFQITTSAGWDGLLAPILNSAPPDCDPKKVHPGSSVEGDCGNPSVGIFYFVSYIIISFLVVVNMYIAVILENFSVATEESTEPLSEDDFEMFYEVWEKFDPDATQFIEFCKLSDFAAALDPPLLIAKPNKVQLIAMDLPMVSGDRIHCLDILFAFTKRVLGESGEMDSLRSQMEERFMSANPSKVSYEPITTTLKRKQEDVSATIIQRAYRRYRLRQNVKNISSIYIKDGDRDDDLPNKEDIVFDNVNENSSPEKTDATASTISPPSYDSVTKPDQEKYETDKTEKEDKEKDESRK

Structure (SMILES): NC(=O)N1c2ccccc2C=Cc2ccccc21 [carbamazepine]
- effect on tactile hypersensitivity (in words) ([1]; TNI, 65 mg/kg, ip): ineffective

Structure (SMILES): O=C1NC(=O)C(c2ccccc2)(c2ccccc2)N1 [phenytoin]
- MES, ED50 (rat (MES seizure model); [time of peak effect, h]): 30 mg/kg
- MES, ED50 (mice (MES seizure model); [time of peak effect, h]): 9.5 mg/kg

Structure (SMILES): C[C@H](NCc1ccc(OCc2cccc(F)c2)cc1)C(N)=O [(S)-3, (S)-2-(4′-((3″-fluoro)benzyloxy)benzyl)aminopropionamide]
- effect on steady-state fast inactivation (in words) [2]: neither (R)-2 nor (S)-3 affected fast inactivation
- scMet ED50 (scMet seizure model): 27 mg/kg
- effect on steady-state activation of VGSCs (in words) [3]: neither 10 μM (R)-2 nor 10 μM (S)-3 affected the steady-state activation
- MES, ED50 (rat (MES seizure model)): 12 (10–14) mg/kg
- effect on VGSC fast inactivation [4]: promoted fast inactivation of VGSCs
- hyperpolarizing shift in V1/2 of fast inactivation vs control (maximum) ([4]; 200 μM): ~21.6 mV
- inhibition of Na+ current, frequency (use)-dependence [5]: ~13%
- effect on mechanical/tactile hypersensitivity (in words) ([1]; TNI day 14, single ip administration, 10 mg/kg): no effect; also recorded: without effect
- effect on sodium channel inactivation (in words) [6]: neither parent compound affected inactivation
- MES, ED50 (mice (MES seizure model)): 4.1 (3.0–5.5) mg/kg

Structure (SMILES): COC[C@@H](NC(C)=O)C(=O)NCc1ccccc1 [(R)-2, (R)-N-benzyl 2-N-acetamido-3-methoxypropionamide]
- effect on steady-state fast inactivation (in words) [2]: neither (R)-2 nor (S)-3 affected fast inactivation
- effect on steady-state activation of VGSCs (in words) [3]: neither 10 μM (R)-2 nor 10 μM (S)-3 affected the steady-state activation
- 6 Hz ED50 [7]: 10 mg/kg
- MES, ED50 (rat (MES seizure model); [time of peak effect, h]): 3.9 mg/kg
- Tox, TD50 (behavioral toxicity) [8]: >500 [0.5] mg/kg
- reversal of tactile hypersensitivity (% of preinjury values) ([1]; TNI day 14, 10 mg/kg ip, 1 h after administration): ~72%
- effect on sodium channel fast inactivation [9]: did not
- effect on sodium channel inactivation (in words) [6]: neither parent compound affected inactivation
- activity in the second (inflammation) phase of the formalin model [10]: effective
- reduction of Na+ currents, frequency (use)-dependence [11]: ~8.8%
